Test results as given in article PMC7340117 (SLAS discovery : advancing life sciences R & D, 2019).
In brackets after ≈: the same amount, converted by molar mass. Read-outs that look alike come from different tables or passages of the source.

Experiments:
Amplex red REDOX assay = assay: Amplex red REDOX assay
How it was run: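 Test compound (20 nL) was pinned into HBSS (1.26 mM CaCl2, 0.49 mM MgCl2, 1 g/L D-glucose), and background fluorescence was read (ex/em 525/598 nm). An equal volume of 2X Amplex Red mix (100 µM Amplex Red, 200 µM DTT, 2 U/mL HRP in HBSS) was added. After 15 min at room temperature the plate was re-read; ΔRFU = 15 min − 0 min. DMSO was the negative control; walrycin B and […] were positive controls.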

[1] = rat microsomal stability assay; type: in vitro ADME; conditions: liver microsomes
human fumarate hydratase [2] = biological target: T1, human fumarate hydratase (Homo sapiens, UniProt P07954); assay: microscale thermophoresis; type: binding
T1 sequence (P07954 45-510): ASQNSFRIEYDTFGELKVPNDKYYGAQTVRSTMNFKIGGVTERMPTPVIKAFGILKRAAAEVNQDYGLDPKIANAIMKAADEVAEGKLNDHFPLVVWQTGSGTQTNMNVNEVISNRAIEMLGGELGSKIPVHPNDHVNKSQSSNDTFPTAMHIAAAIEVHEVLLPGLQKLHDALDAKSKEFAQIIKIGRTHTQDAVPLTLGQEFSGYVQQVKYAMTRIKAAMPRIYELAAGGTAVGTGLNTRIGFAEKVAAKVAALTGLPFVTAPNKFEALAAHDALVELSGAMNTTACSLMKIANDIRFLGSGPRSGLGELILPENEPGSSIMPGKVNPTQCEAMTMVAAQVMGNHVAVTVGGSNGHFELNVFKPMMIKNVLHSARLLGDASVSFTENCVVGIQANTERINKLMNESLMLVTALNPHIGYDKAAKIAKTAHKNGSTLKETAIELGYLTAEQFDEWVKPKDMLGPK
How it was run: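 Recombinant C-terminally His-tagged human FH (200 nM) was labelled with RED-tris-NTA dye (100 nM) in PBS-T pH 7.4, mixed 1:1 for 30 min at RT, and spun 15,000 x g. Compound: 16-point 1:2 DMSO series from 10 mM, diluted 20-fold in PBS-T, mixed 1:1 with protein (50 nM FH), 2–3 min RT. Settings: LED 40%, MST 40%/60%, laser 30 s on. Kd taken from cold/hot regions.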

human fumarate hydratase [3] = biological target: T1, human fumarate hydratase; assay: fluorescence-based FH assay coupled to MDH/diaphorase/resazurin; type: biochemical; conditions: for Emax: read-out: Efficacy; for activity in FH assay (in words): human FH assay with fumarate
[4] = parallel artificial membrane permeability assay; type: in vitro ADME
[5] = aqueous kinetic solubility assay; type: physicochemical; conditions: aqueous medium, kinetic from dmso stock
[6] = biological target: T2, L-malate dehydrogenase from pig heart (Sus scrofa, UniProt P00346); assay: malate dehydrogenase; type: biochemical; conditions: read-out: Km value for MDH enzyme; 10 IU/ml MDH, 5 min, room temperature
T2 sequence (P00346 25-338): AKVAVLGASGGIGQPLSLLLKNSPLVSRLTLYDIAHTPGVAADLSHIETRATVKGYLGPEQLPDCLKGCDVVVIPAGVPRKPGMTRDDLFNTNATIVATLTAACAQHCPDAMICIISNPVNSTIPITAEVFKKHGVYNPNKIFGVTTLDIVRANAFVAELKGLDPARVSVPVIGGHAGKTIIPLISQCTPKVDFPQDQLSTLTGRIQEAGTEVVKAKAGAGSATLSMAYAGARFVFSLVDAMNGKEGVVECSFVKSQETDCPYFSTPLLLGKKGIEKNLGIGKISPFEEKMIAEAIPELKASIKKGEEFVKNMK

human fumarate hydratase [7] = biological target: T1, human fumarate hydratase; assay: FH assay without fumarate; type: biochemical; conditions: no fumarate added
malate dehydrogenase = biological target: T3, malate dehydrogenase (Sus scrofa, UniProt P00346); assay: MDH assay without malate; type: biochemical, pig; conditions: no malate added
T3 sequence (P00346 25-338): T2 sequence (P00346 25-338)

## O=C1C(Cl)=C(Cl)C(=O)C(Cl)=C1Cl [Chloranil]
Amplex red REDOX assay
  redox activity in amplex red assay (in words): strong REDOX activity

## Cn1c(=O)c2c(-c3ccc(Cl)cc3)n(CCc3ccccc3)cc2n(C)c1=O [NCGC00102736, 5-(4-chlorophenyl)-1,3-dimethyl-6-phenethyl-1,6-dihydro-2H-pyrrolo[3,4-d]pyrimidine-2,4(3H)-dione]
[1]
  half-life: 1.11 min
Human fumarate hydratase [2]
  Kd: 18.3 µM
Human fumarate hydratase [3]
  AC50: 8.89 µM
  Emax: 79.4%
[4]
  PAMPA permeability pH 5: 762.26 1×10–6 cm/s
  PAMPA Permeability pH 7.4: 1,224.00 1×10–6 cm/s
  PAMPA permeability at pH 7.4 (in words): high permeability
[5]
  solubility: 2.15 µg/mL (≈ 5.46 µM)

## CCCCn1cc2c(c1-c1ccc(Cl)cc1)c(=O)n(C)c(=O)n2C [NCGC00115662, 6-butyl-5-(4-chlorophenyl)-1,3-dimethyl-1,6-dihydro-2H-pyrrolo[3,4-d]pyrimidine-2,4(3H)-dione]
Human fumarate hydratase [3]
  AC50: 25.1 µM
  Emax: 60.5%

## Cn1c(=O)c2c(-c3ccc(Cl)cc3)n(Cc3ccc(Cl)cc3)cc2n(C)c1=O [NCGC00115664, 6-(4-chlorobenzyl)-5-(4-chlorophenyl)-1,3-dimethyl-1,6-dihydro-2H-pyrrolo[3,4-d]pyrimidine-2,4(3H)-dione]
Human fumarate hydratase [3]
  AC50: 17.7 µM
  Emax: 52%

## CCCCCn1cc2c(c1-c1ccc(Cl)cc1)c(=O)n(C)c(=O)n2C [NCGC00115666, 5-(4-chlorophenyl)-1,3-dimethyl-6-pentyl-1,6-dihydro-2H-pyrrolo[3,4-d]pyrimidine-2,4(3H)-dione]
Human fumarate hydratase [3]
  AC50: 5.61 µM
  Emax: 35%

## Cn1c(=O)c2c(-c3ccccc3Cl)n(Cc3ccc(Cl)cc3)cc2n(C)c1=O [NCGC00115668, 6-(4-chlorobenzyl)-5-(2-chlorophenyl)-1,3-dimethyl-1,6-dihydro-2H-pyrrolo[3,4-d]pyrimidine-2,4(3H)-dione]
Human fumarate hydratase [3]
  AC50: 15.8 µM
  Emax: 45.5%

## CCCCCn1cc2c(c1-c1ccc(Br)cc1)c(=O)n(C)c(=O)n2C [NCGC00117671, 5-(4-bromophenyl)-1,3-dimethyl-6-pentyl-1,6-dihydro-2H-pyrrolo[3,4-d]pyrimidine-2,4(3H)-dione]
[1]
  half-life: 6.39 min
Human fumarate hydratase [3]
  AC50: 7.93 µM
  Emax: 60.1%
[4]
  PAMPA permeability pH 5: 945.87 1×10–6 cm/s
  PAMPA Permeability pH 7.4: Not conclusive
[5]
  solubility: < 1 µg/mL

## CCCCn1cc2c(c1-c1ccc(Br)cc1)c(=O)n(C)c(=O)n2C [NCGC00117675, 5-(4-bromophenyl)-6-butyl-1,3-dimethyl-1,6-dihydro-2H-pyrrolo[3,4-d]pyrimidine-2,4(3H)-dione]
[1]
  half-life: 7.68 min
Human fumarate hydratase [2]
  Kd: 23.3 µM
Human fumarate hydratase [3]
  AC50: 9.98 µM
  Emax: 79%
[4]
  PAMPA permeability pH 5: 1,194 1×10–6 cm/s
  PAMPA Permeability pH 7.4: 1,507 1×10–6 cm/s
  PAMPA permeability at pH 7.4 (in words): high permeability
[5]
  solubility: < 1 µg/mL

## Cn1c(=O)c2c(-c3ccc(Br)cc3)n(CCc3ccccc3)cc2n(C)c1=O [NCGC00117693, 5-(4-bromophenyl)-1,3-dimethyl-6-phenethyl-1,6-dihydro-2H-pyrrolo[3,4-d]pyrimidine-2,4(3H)-dione]
[1]
  half-life: 1.23 min
Human fumarate hydratase [3]
  AC50: 7.06 µM
  Emax: 63.7%
[4]
  PAMPA permeability pH 5: 590 1×10–6 cm/s
  PAMPA Permeability pH 7.4: Not conclusive
[5]
  solubility: 14.7 µg/mL (≈ 33.5 µM)

## COc1ccc(CCn2cc3c(c2-c2ccc(Br)cc2)c(=O)n(C)c(=O)n3C)cc1OC [NCGC00117695, 5-(4-bromophenyl)-6-(3,4-dimethoxyphenethyl)-1,3-dimethyl-1,6-dihydro-2H-pyrrolo[3,4-d]pyrimidine-2,4(3H)-dione]
Human fumarate hydratase [3]
  AC50: 31.5 µM
  Emax: 79.5%

## CCCCCn1cc2c(c1-c1ccccc1Br)c(=O)n(C)c(=O)n2C [NCGC00117699, 5-(2-bromophenyl)-1,3-dimethyl-6-pentyl-1,6-dihydro-2H-pyrrolo[3,4-d]pyrimidine-2,4(3H)-dione]
Human fumarate hydratase [3]
  AC50: 31.5 µM
  Emax: 49.7%

## Cn1c(=O)c2c(-c3ccccc3Br)n(Cc3ccccc3)cc2n(C)c1=O [NCGC00117701, 6-benzyl-5-(2-bromophenyl)-1,3-dimethyl-1,6-dihydro-2H-pyrrolo[3,4-d]pyrimidine-2,4(3H)-dione]
Human fumarate hydratase [3]
  AC50: 28.1 µM
  Emax: 78.1%

## Cn1c(=O)c2c(-c3ccccc3Br)n(CCc3ccccc3)cc2n(C)c1=O [NCGC00117727, 5-(2-bromophenyl)-1,3-dimethyl-6-phenethyl-1,6-dihydro-2H-pyrrolo[3,4-d]pyrimidine-2,4(3H)-dione]
Human fumarate hydratase [3]
  AC50: 25.1 µM
  Emax: 70%

## Cn1c(=O)c2c(-c3ccccc3)n(CCCO)cc2n(C)c1=O [NCGC00141286]
Human fumarate hydratase [3]
  activity in FH assay (in words): inactive

## O=C([O-])C(O)C(O)C(=O)[O-].[K+].[Na+] (centres unmarked) [Potassium sodium tartrate, reference compound]
Human fumarate hydratase [3]
  activity in FH assay (in words): increased activity

## Cn1nc(-c2ccc(C(F)(F)F)cc2)nc2c(=O)n(C)c(=O)nc1-2 [Walrycin B]
Amplex red REDOX assay
  redox activity in amplex red assay (in words): weak
Amplex red REDOX assay; listed as walrycin B
  redox activity in amplex red assay (in words): weak REDOX activity

## O=C(O)/C=C/C(=O)O [fumarate, reference compound]
Human fumarate hydratase [3]; read-out: Km value for FH enzyme, 10 nM FH, 15 min, room temperature
  Km: 41 ± 1.1 µM

## O=C(O)CC(O)C(=O)O (centres unmarked) [malate]
[6]
  Km: 225 ± 30 µM

## O=C(O)C(O)C(O)C(=O)O (centres unmarked) [tartrate]
Human fumarate hydratase [7]
  signal in FH assay in the absence of fumarate (in words): can drive both enzymes
Malate dehydrogenase
  signal in MDH assay in the absence of malate (in words): can drive both enzymes
